Legend:
[1] = target: Phosphatidylinositol 4,5-bisphosphate 3-kinase catalytic subunit alpha isoform (Homo sapiens, UniProt P42336); assay: Inhibition of PI3K expressed in Escherichia coli by microtiter plate-based fluorescence polarization assay
Method in brief: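 Fluorescence polarization assay of PI3K activity with PIP2 substrate. Reactions contained 20 mM Hepes pH 7.5, 2 mM MgCl2, 0.05% CHAPS, 0.01% βME, 20 µM PIP2 and 25 µM ATP, and ran 15–30 min at room temperature. They were stopped with buffer holding 10 nM TAMRA-labeled probe and 40 nM GST-GRP1 (E. coli-expressed detector), then incubated 1–2 h before FP readout.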

[2] = target: Serine/threonine-protein kinase mTOR (Homo sapiens, UniProt P42345); assay: Inhibition of mTOR
LNCaP = assay: Growth inhibition of human LNCap cells; format: functional, cell-based

Sequence of Phosphatidylinositol 4,5-bisphosphate 3-kinase catalytic subunit alpha isoform (P42336 whole entry, canonical isoform): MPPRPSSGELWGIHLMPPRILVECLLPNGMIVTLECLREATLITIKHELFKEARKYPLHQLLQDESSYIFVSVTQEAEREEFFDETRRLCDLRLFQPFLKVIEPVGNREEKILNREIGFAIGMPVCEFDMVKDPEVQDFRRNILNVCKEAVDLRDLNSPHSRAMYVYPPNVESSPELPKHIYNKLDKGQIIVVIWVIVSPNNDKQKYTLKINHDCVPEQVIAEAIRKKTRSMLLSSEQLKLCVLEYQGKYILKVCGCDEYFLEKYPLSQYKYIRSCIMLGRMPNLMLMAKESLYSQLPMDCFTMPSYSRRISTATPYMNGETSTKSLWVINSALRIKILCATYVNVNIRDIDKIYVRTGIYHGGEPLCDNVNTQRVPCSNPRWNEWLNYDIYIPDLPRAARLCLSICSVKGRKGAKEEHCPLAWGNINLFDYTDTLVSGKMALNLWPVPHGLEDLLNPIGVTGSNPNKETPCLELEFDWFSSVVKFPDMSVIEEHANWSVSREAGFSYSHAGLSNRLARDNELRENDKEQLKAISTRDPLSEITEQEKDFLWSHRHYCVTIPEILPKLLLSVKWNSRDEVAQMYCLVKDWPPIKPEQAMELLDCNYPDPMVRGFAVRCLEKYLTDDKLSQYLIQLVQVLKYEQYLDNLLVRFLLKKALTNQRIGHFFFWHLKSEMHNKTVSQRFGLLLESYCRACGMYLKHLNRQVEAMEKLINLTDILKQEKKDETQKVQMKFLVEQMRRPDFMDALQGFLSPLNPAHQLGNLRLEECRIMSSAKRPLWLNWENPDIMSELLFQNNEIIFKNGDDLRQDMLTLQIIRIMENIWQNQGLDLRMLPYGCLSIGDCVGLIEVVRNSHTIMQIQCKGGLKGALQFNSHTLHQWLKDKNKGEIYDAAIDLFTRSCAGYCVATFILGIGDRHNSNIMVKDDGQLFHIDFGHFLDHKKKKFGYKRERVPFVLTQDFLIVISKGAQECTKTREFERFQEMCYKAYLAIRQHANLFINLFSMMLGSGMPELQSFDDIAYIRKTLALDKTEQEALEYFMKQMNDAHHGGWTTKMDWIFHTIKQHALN

Row | IC50 [1] [nM] | IC50 [2] [nM] | IC50 (LNCaP) [nM] | SMILES
1 | 43 | 820 | 1470 | COC[C@H]1OC(=O)/C(=C/N2CCN(C3CCCCC3)CC2)C2=C(O)C(=O)C3=C([C@H](OC(C)=O)C[C@]4(C)[C@@H](O)CC[C@@H]34)[C@]21C
2 | 444 | > 1690 | 144 | COC[C@H]1OC(=O)/C(=C/N(CCC#N)Cc2ccccc2)C2=C(O)C(=O)C3=C([C@H](OC(C)=O)C[C@]4(C)[C@@H](O)CC[C@@H]34)[C@]21C
3 | 15 | 1350 | 620 | COC[C@H]1OC(=O)/C(=C/N(C)CCCN2CCN(c3ccc(OC)cc3)CC2)C2=C(O)C(=O)C3=C([C@H](OC(C)=O)C[C@]4(C)[C@@H](O)CC[C@@H]34)[C@]21C
4 | 8.4 | 1470 | 751 | COC[C@H]1OC(=O)/C(=C/N(C)CCN(C)C)C2=C(O)C(=O)C3=C([C@H](OC(C)=O)C[C@]4(C)[C@@H](O)CC[C@@H]34)[C@]21C
5 | 33 | 822 | 500 | COC[C@H]1OC(=O)/C(=C/N2CCC(C(=O)O)CC2)C2=C(O)C(=O)C3=C([C@H](OC(C)=O)C[C@]4(C)[C@@H](O)CC[C@@H]34)[C@]21C
6 | 38 | 249 | 831 | COC[C@H]1OC(=O)/C(=C/N2CCN(CCCN(C)C)CC2)C2=C(O)C(=O)C3=C([C@H](OC(C)=O)C[C@]4(C)[C@@H](O)CC[C@@H]34)[C@]21C
7 | 127 | 1210 | 1010 | COC[C@H]1OC(=O)/C(=C/N(C)C2CCN(C)C2)C2=C(O)C(=O)C3=C([C@H](OC(C)=O)C[C@]4(C)[C@@H](O)CC[C@@H]34)[C@]21C (stereo partly drawn)
8 | 60 | 960 | 699 | COC[C@H]1OC(=O)/C(=C/N2CCC(=O)CC2)C2=C(O)C(=O)C3=C([C@H](OC(C)=O)C[C@]4(C)[C@@H](O)CC[C@@H]34)[C@]21C
9 | > 10000 | > 20000 | 40700 | COC[C@H]1OC(=O)/C(=C/NC(C)(C)C)C2=C(O)C(=O)C3=C([C@H](OC(C)=O)C[C@]4(C)[C@@H](O)CC[C@@H]34)[C@]21C
10 | 50 | 767 | 2590 | CCN(CC)CCN(C)/C=C1/C(=O)O[C@H](COC)[C@@]2(C)C1=C(O)C(=O)C1=C2[C@H](OC(C)=O)C[C@]2(C)[C@@H](O)CC[C@@H]12
11 | 172 | 2450 | 1520 | COC[C@H]1OC(=O)/C(=C/N2CCC(c3ccccc3)CC2)C2=C(O)C(=O)C3=C([C@H](OC(C)=O)C[C@]4(C)[C@@H](O)CC[C@@H]34)[C@]21C
12 | 66 | 5600 | 1430 | COC[C@H]1OC(=O)/C(=C/N(CCN(C)C)Cc2ccccc2)C2=C(O)C(=O)C3=C([C@H](OC(C)=O)C[C@]4(C)[C@@H](O)CC[C@@H]34)[C@]21C
13 | 45 | 1200 | 637 | COC[C@H]1OC(=O)/C(=C/N2CCN(CCCN3CCOCC3)CC2)C2=C(O)C(=O)C3=C([C@H](OC(C)=O)C[C@]4(C)[C@@H](O)CC[C@@H]34)[C@]21C
14 | 56 | 692 | 953 | COC[C@H]1OC(=O)/C(=C/N2CCN(c3ccccc3)CC2)C2=C(O)C(=O)C3=C([C@H](OC(C)=O)C[C@]4(C)[C@@H](O)CC[C@@H]34)[C@]21C
15 | 638 | > 20000 | 2340 | COC[C@H]1OC(=O)/C(=C/N(C)CCCN(C)C)C2=C(O)C(=O)C3=C([C@H](O)C[C@]4(C)[C@@H](O)CC[C@@H]34)[C@]21C
16 | 78 | 619 | 794 | COC[C@H]1OC(=O)/C(=C/N2CCN(CCN3CCOCC3)CC2)C2=C(O)C(=O)C3=C([C@H](OC(C)=O)C[C@]4(C)[C@@H](O)CC[C@@H]34)[C@]21C
17 | 496 | > 20000 | 257 | COC[C@H]1OC(=O)/C(=C/N2CCCC2)C2=C(O)C(=O)C3=C([C@H](OC(C)=O)C[C@]4(C)[C@@H](O)CC[C@@H]34)[C@]21C

Row | IC50 [1] [nM] | IC50 [2] [nM] | IC50 (LNCaP) [nM] | SMILES
18 | 9.6 | 816 | 919 | COC[C@H]1OC(=O)/C(=C/N(CCCN(C)C)C(C)(C)C)C2=C(O)C(=O)C3=C([C@H](OC(C)=O)C[C@]4(C)[C@@H](O)CC[C@@H]34)[C@]21C
19 | 440 | 6500 | 189 | COC[C@H]1OC(=O)/C(=C/N(C)C(C)(C)C)C2=C(O)C(=O)C3=C([C@H](OC(C)=O)C[C@]4(C)[C@@H](O)CC[C@@H]34)[C@]21C
20 | 10 | 2330 | 465 | COC[C@H]1OC(=O)/C(=C/N(C)CCCN2CCN(C)CC2)C2=C(O)C(=O)C3=C([C@H](OC(C)=O)C[C@]4(C)[C@@H](O)CC[C@@H]34)[C@]21C
21 | 63 | 568 | 1500 | COC[C@H]1OC(=O)/C(=C/N2CCC(N3CCCCC3)CC2)C2=C(O)C(=O)C3=C([C@H](OC(C)=O)C[C@]4(C)[C@@H](O)CC[C@@H]34)[C@]21C
22 | 1580 | 13900 | 174 | COC[C@H]1OC(=O)/C(=C/N(C)CC(=O)OC(C)(C)C)C2=C(O)C(=O)C3=C([C@H](OC(C)=O)C[C@]4(C)[C@@H](O)CC[C@@H]34)[C@]21C
23 | 90 | 829 | 1090 | COC[C@H]1OC(=O)/C(=C/N2CCN(C)CC2)C2=C(O)C(=O)C3=C([C@H](OC(C)=O)C[C@]4(C)[C@@H](O)CC[C@@H]34)[C@]21C
24 | 199 | 1870 | 168 | COC[C@H]1OC(=O)/C(=C/N(C)CC(O)CO)C2=C(O)C(=O)C3=C([C@H](OC(C)=O)C[C@]4(C)[C@@H](O)CC[C@@H]34)[C@]21C (stereo partly drawn)
25 | 87 | 890 | 1650 | COC[C@H]1OC(=O)/C(=C/N2CCN(Cc3ccccc3)CC2)C2=C(O)C(=O)C3=C([C@H](OC(C)=O)C[C@]4(C)[C@@H](O)CC[C@@H]34)[C@]21C
26 | 193 | 12600 | 365 | COC[C@H]1OC(=O)/C(=C/N(C)CCCC(=O)O)C2=C(O)C(=O)C3=C([C@H](OC(C)=O)C[C@]4(C)[C@@H](O)CC[C@@H]34)[C@]21C
27 | 24 | 1480 | 1310 | CCN(/C=C1/C(=O)O[C@H](COC)[C@@]2(C)C1=C(O)C(=O)C1=C2[C@H](OC(C)=O)C[C@]2(C)[C@@H](O)CC[C@@H]12)CCN(CC)CC
28 | 104 | 1800 | 1550 | COC[C@H]1OC(=O)/C(=C/N2CCCCC2)C2=C(O)C(=O)C3=C([C@H](OC(C)=O)C[C@]4(C)[C@@H](O)CC[C@@H]34)[C@]21C
29 | 918 | > 18700 | 131 | COC[C@H]1OC(=O)/C(=C/N(CCO)CCO)C2=C(O)C(=O)C3=C([C@H](OC(C)=O)C[C@]4(C)[C@@H](O)CC[C@@H]34)[C@]21C
30 | 31 | 1690 | 506 | COC[C@H]1OC(=O)/C(=C/N2CCC(C(=O)OC)CC2)C2=C(O)C(=O)C3=C([C@H](OC(C)=O)C[C@]4(C)[C@@H](O)CC[C@@H]34)[C@]21C
31 | > 10000 | > 20000 | 2020 | COC[C@H]1OC(=O)/C(=C/NCCCN(C)C)C2=C(O)C(=O)C3=C([C@H](OC(C)=O)C[C@]4(C)[C@@H](O)CC[C@@H]34)[C@]21C
32 | 22 | 3560 | 259 | COC[C@H]1OC(=O)/C(=C/N(CCCN(C)C)CCCN(C)C)C2=C(O)C(=O)C3=C([C@H](OC(C)=O)C[C@]4(C)[C@@H](O)CC[C@@H]34)[C@]21C
33 | 91 | 961 | 782 | COC[C@H]1OC(=O)/C(=C/N2CCN(C3CCN(C)CC3)CC2)C2=C(O)C(=O)C3=C([C@H](OC(C)=O)C[C@]4(C)[C@@H](O)CC[C@@H]34)[C@]21C
34 | 24 | 2290 | 595 | COC[C@H]1OC(=O)/C(=C/N(C)CCCN2CCOCC2)C2=C(O)C(=O)C3=C([C@H](OC(C)=O)C[C@]4(C)[C@@H](O)CC[C@@H]34)[C@]21C

Row | SMILES | IC50 [1] [nM] | IC50 [2] [nM] | IC50 (LNCaP) [nM]
35 | CCN/C=C1/C(=O)O[C@H](COC)[C@@]2(C)C1=C(O)C(=O)C1=C2[C@H](OC(C)=O)C[C@]2(C)[C@@H](O)CC[C@@H]12 | > 10000 | > 20000 | 7070
36 | COC[C@H]1OC(=O)/C(=C/N2CCOCC2)C2=C(O)C(=O)C3=C([C@H](OC(C)=O)C[C@]4(C)[C@@H](O)CC[C@@H]34)[C@]21C | 37 | 831 | 966
37 | C=CCN(/C=C1/C(=O)O[C@H](COC)[C@@]2(C)C1=C(O)C(=O)C1=C2[C@H](OC(C)=O)C[C@]2(C)C(=O)CC[C@@H]12)CC=C [SONOLISIB] | 88 | 3100 | 573
38 | CCN(/C=C1/C(=O)O[C@H](COC)[C@@]2(C)C1=C(O)C(=O)C1=C2[C@H](OC(C)=O)C[C@]2(C)[C@@H](O)CC[C@@H]12)CCCN(C)C | 12 | 3570 | 535
39 | CCN(/C=C1/C(=O)O[C@H](COC)[C@@]2(C)C1=C(O)C(=O)C1=C2[C@H](OC(C)=O)C[C@]2(C)[C@@H](O)CC[C@@H]12)CCN(C)C | 5 | 878 | 1020
40 | CCCCN(C)/C=C1/C(=O)O[C@H](COC)[C@@]2(C)C1=C(O)C(=O)C1=C2[C@H](OC(C)=O)C[C@]2(C)[C@@H](O)CC[C@@H]12 | 635 | 8700 | 203
41 | CCN(/C=C1/C(=O)O[C@H](COC)[C@@]2(C)C1=C(O)C(=O)C1=C2[C@H](O)C[C@]2(C)[C@@H](O)CC[C@@H]12)CC | 7850 | > 20000 | 710
